The values below come from ChEMBL document CHEMBL1649084, “Novel trisubstituted benzimidazoles, targeting Mtb FtsZ, as a new class of antitubercular agents” (J Med Chem, 2011).

Values after ≈ are worked out from the molar mass of the structure shown.

The test system of data set [1] is Mycobacterium tuberculosis. Kind of data set: Antimycobacterial activity against Mycobacterium tuberculosis H37Rv after 24 hrs by microplate Alamar Blue assay. The class given is functional. The essentials:
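MIC99 by microplate Alamar Blue: DMSO stocks serially diluted 2-fold in 96-well plates; Mtb grown in 7H9 + 10% OADC + 0.05% Tween-80, used at mid-log phase, added to OD600 0.005; 6 days at 37 °C, then AlamarBlue added and a further 24 h at 37 °C; read by colour change; triplicate.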
In general terms: The colour change of resazurin is a common sign of viable cells or microbes.

For a further data set, the system named is Vero. Kind of data set: Cytotoxicity against african green monkey Vero cells after 3 days by Alamar Blue assay. To be noted: chlorocebus sabaeus, 72 h. The format is cell-based.
In data set [2] the test system is Mycobacterium tuberculosis. Kind of data set: Antimycobacterial activity against Mycobacterium tuberculosis H37Rv W210 after 24 hrs by microplate Alamar Blue assay. The class given is functional.
The test system of data set [3] is Mycobacterium tuberculosis. Kind of data set: Antimycobacterial activity against Mycobacterium tuberculosis H37Rv NHN382 after 24 hrs by microplate Alamar Blue assay. The class given is functional.
The target of data set [4] is T1, Cell division protein FtsZ (Mycobacterium tuberculosis) (UniProt P9WN95).
T1 sequence (whole entry): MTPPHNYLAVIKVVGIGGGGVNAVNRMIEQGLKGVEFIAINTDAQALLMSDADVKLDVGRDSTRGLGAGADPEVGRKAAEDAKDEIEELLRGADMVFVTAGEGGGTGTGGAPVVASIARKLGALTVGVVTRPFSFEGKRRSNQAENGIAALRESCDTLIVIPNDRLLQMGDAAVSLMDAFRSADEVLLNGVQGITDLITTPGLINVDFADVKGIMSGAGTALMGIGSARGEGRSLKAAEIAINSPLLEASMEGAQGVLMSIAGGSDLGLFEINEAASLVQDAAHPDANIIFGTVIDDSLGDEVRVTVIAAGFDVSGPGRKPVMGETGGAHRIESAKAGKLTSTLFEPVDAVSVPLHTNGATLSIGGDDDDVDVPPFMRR
Kind of data set: (§1) Inhibition of Mycobacterium tuberculosis FtsZ polymerization. The essentials:
(§2)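 90° light scattering at 30 °C, excitation/emission 400 nm. Inhibitor at various concentrations preincubated in 50 mM MES, 5 mM MgCl2, 50 mM KCl, pH 6.5 to baseline. Mtb FtsZ (15 μM) then added; polymerization started with 5 mM GTP (20 μL into 1,000 μL final); monitored 30-60 min. DMSO-matched controls.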

In data set [5] the target is T2, Cell division protein FtsZ (Mycobacterium tuberculosis, UniProt P9WN95).
T2 sequence (P9WN95 whole entry): T1 sequence (whole entry)
The description is as §1. The essentials:
as §2

A word on the MIC99: it is an inhibitory concentration at the 99% level, which refers to growth in some studies and to a panel of isolates in others. As for `CCN(CC)c1cc2[nH]c(C3CCCCC3)nc2cc1NC(=O)c1ccc(C)cc1`, the MIC99 in data set [1] was determined as 15.1 µM (≈ 6.11 µg/mL). Moreover, in the data set on Vero, the Cytotoxic concentration was > 400 µM.
As for `C=CCCOC(=O)Nc1cc2nc(C3CCCCC3)[nH]c2cc1N(CC)CC`, the MIC99 in data set [2] and in data set [3] was 4.2 µM (≈ 1.62 µg/mL) in each case. Besides, the Cytotoxic concentration with Vero was > 400 µM.
As for `CCOC(=O)Nc1cc(NC(C)=O)c2[nH]c(-c3ccccc3)nc2c1`, the MIC99 is 4.6 µM (≈ 1.56 µg/mL) in data set [2] (Mycobacterium tuberculosis, H37Rv W210, 24 h, read-out: MIC99) and 2.3 µM (≈ 0.778 µg/mL) in data set [3]. In addition, the Cytotoxic concentration with Vero is > 200 µM.
In data set [1], `CCN(CC)c1cc2[nH]c(C3CCCCC3)nc2cc1NC(=O)OCc1ccccc1` returned an MIC99 of 3.8 µM (≈ 1.6 µg/mL). For the same molecule, in the data set on Vero, the Cytotoxic concentration is > 400 µM.
`CCN(CC)c1cc2[nH]c(C3CCCCC3)nc2cc1NC(=O)c1ccc(Cl)cc1`: the MIC99 in data set [1] was 14.1 µM (≈ 5.99 µg/mL). For the same molecule, the Cytotoxic concentration in the data set on Vero was > 400 µM.
For `O=C(Nc1cc2nc(C3CCCCC3)[nH]c2cc1N1CCCC1)OCc1ccccc1`, the MIC99 in data set [2] and in data set [3] was 3.7 µM (≈ 1.55 µg/mL) each time. For the same molecule, the Cytotoxic concentration in the data set on Vero was > 200 µM.
`CCCOC(=O)Nc1cc2nc(C3CCCCC3)[nH]c2cc1N(CC)CC` came in with an MIC99 in data set [1] of 4.3 µM (≈ 1.6 µg/mL). In addition, in the data set with Vero, the Cytotoxic concentration is > 400 µM.
The matching figures for `CCN(CC)c1cc2[nH]c(C3CCCCC3)nc2cc1NC(=O)c1ccc(OC)cc1`: 7.4 µM (≈ 3.11 µg/mL) and > 400 µM.
Usually IC50 stands for the concentration that gives 50% inhibition. `CCN(CC)c1cc2[nH]c(C3CCCCC3)nc2cc1NC(=O)c1ccccc1` gave an MIC99 in data set [1] of 7.9 µM (≈ 3.09 µg/mL). In addition, the Cytotoxic concentration in the data set on Vero was > 400 µM. The Activity result in data set [4] is “Dose-dependent effect”. Further, in data set [5], half-maximal inhibition (IC50) was put at 6.21 µM.
In the case of `CCCCOC(=O)Nc1cc2nc(C3CCCCC3)[nH]c2cc1N(CC)CC`, the MIC99 was determined as 4 µM (≈ 1.55 µg/mL) in data set [2] and 2 µM (≈ 0.773 µg/mL) in data set [3] (Mycobacterium tuberculosis, H37Rv NHN382, 24 h, read-out: MIC99). Also, the Cytotoxic concentration in the data set on Vero was > 400 µM. This molecule displayed an IC50 in data set [5] of 7.69 µM.
For `CCCCOC(=O)Nc1cc2nc(C3CCCCC3)[nH]c2cc1N1CCCC1`, the MIC99 in data set [2] and in data set [3] was 1 µM (≈ 0.385 µg/mL) in each case. The Cytotoxic concentration in the data set with Vero was > 200 µM.
